# ChEMBL document CHEMBL2086271, “Bicyclic Cyclohexenones as Inhibitors of NF-κB Signaling” (ACS Med Chem Lett, 2012)
# Activity calls are given as the source filed them. No cut-off for these calls is given here.
# Tests used:
# [1] = Solubility of the compound in DMEM media; assay type: physicochemical
# DU-145 [2] = experiment: Inhibition of IkappaB in human DU145 cells assessed as inhibition of TNFalpha-induced NFkappaB p65 nuclear translocation at 100 uM incubated for 14 hrs prior to TNFalpha-induction measured after 2 hrs by Western blot analysis; assay type: cell-based
# DU-145 [3] = experiment: Ratio of cryptocaryone IC50 to compound IC50 for human DU145 cells; assay type: functional
# DU-145 [4] = experiment: Inhibition of NFkappaB in human DU145 cells assessed as inhibition of TNFalpha-induced IL8 mRNA production at 33 uM by RT-PCR analysis; assay type: cell-based
# Outline: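 DU-145 cells were dosed with compound (100 or 33 μM) or DMSO vehicle, then induced with TNF-α. IL-8 mRNA was analysed by semiquantitative RT-PCR, with GAPDH as reference. Noninduced and induced cells served as controls.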
# A549 [5] = experiment: Cytotoxicity against human TNFalpha-induced A549 cells assessed as decrease in cell viability at 50 uM incubated for 30 mins prior to TNFalpha-induction measured after 7 hrs by alamar blue staining relative to control; assay type: cell-based; settings: a549, 7 h
# [6] = Cytotoxicity against human RWPE1 cells after 48 hrs by alamar blue assay; assay type: cell-based; settings: RWPE-1, 48 h
# Outline: (§1)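 Viability read by Alamar Blue staining after 48 h exposure to a range of concentrations. Vero (African green monkey kidney epithelial), RWPE-1, DU-145 and CCRF-CEM human cells were used. IC50 is reported as mean ± SD.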
# DU-145 [7] = experiment: Cytotoxicity against human DU145 cells after 48 hrs by alamar blue assay; assay type: functional, cell-based; outline: as §1
# Vero = experiment: Cytotoxicity against african green monkey Vero cells after 48 hrs by alamar blue assay; assay type: cell-based; settings: Chlorocebus sabaeus; outline: as §1
# CCRF-CEM [8] = experiment: Partial inhibition of IkappaB in human CCRF-CEM cells assessed as inhibition of PMA-induced NFkappaB p65 nuclear translocation at 25 uM incubated for 12 hrs prior to TNFalpha-induction measured after 4 hrs by Western blot analysis; assay type: cell-based
# CCRF-CEM [9] = experiment: Cytotoxicity against human CCRF-CEM cells after 48 hrs by alamar blue assay; assay type: functional, cell-based; outline: as §1
# A549 [10] = experiment: Inhibition of TNFalpha-induced NFkappaB in human A549 cells assessed as residual enzyme activity at 10 uM incubated for 30 mins prior to TNFalpha-induction measured after 7 hrs by luciferase reporter gene assay relative to control; assay type: cell-based
# Outline: (§2)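 A549 human lung cells stably carry a luciferase reporter driven by six tandem consensus NF-κB sites. Signaling was induced with TNF-α, and compound was added at 100, 50 or 10 μM. Luciferase activity is expressed relative to the induced, DMSO-treated control, set at 100%. Mean ± SD reported.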
# DU-145 [11] = experiment: Inhibition of NFkappaB in human DU145 cells assessed as inhibition of TNFalpha-induced IL8 protein production at 33 uM by ELISA; assay type: cell-based
# Outline: (§3)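 DU-145 cells were dosed with compound (100 or 33 μM) or DMSO vehicle, then NF-κB was induced with TNF-α. Secreted IL-8 in the culture medium was quantified by ELISA, with noninduced and induced controls. Mean ± SEM reported.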
# [12] = Selectivity index, ratio of IC50 for human RWPE1 cells to IC50 for human DU145 cells; assay type: functional
# A549 [13] = experiment: Inhibition of TNFalpha-induced NFkappaB in human A549 cells assessed as residual enzyme activity at 50 uM incubated for 30 mins prior to TNFalpha-induction measured after 7 hrs by luciferase reporter gene assay relative to control; assay type: cell-based; outline: as §2
# CCRF-CEM [14] = experiment: Inhibition of IkappaB in human CCRF-CEM cells assessed as inhibition of PMA-induced NFkappaB p65 nuclear translocation at 100 uM incubated for 12 hrs prior to TNFalpha-induction measured after 4 hrs by Western blot analysis; assay type: cell-based
# A549 [15] = experiment: Inhibition of TNFalpha-induced NFkappaB in human A549 cells assessed as residual enzyme activity at 100 uM incubated for 30 mins prior to TNFalpha-induction measured after 7 hrs by luciferase reporter gene assay relative to control; assay type: cell-based; outline: as §2
# DU-145 [16] = experiment: Partial inhibition of IkappaB in human DU145 cells assessed as inhibition of TNFalpha-induced NFkappaB p65 nuclear translocation at 25 uM incubated for 14 hrs prior to TNFalpha-induction measured after 2 hrs by Western blot analysis; assay type: cell-based
# DU-145 [17] = experiment: Inhibition of NFkappaB in human DU145 cells assessed as TNFalpha-induced IL8 protein level at 100 uM by ELISA; assay type: cell-based; outline: as §3
compound,measurement,setting,value
CO[C@@]12C=C(Br)C(=O)C[C@@H]1/C(=C(/OC(C)=O)c1ccccc1)CC2 (racemic),solubility,[1],Insoluble
CC(=O)O/C(=C1\CO[C@]2(C)C=CC(=O)C[C@H]12)c1ccccc1 (racemic),inhibition,DU-145 [2],Active
same,Ratio IC50,DU-145 [3],15
same,inhibition,DU-145 [4],Active
same,Activity,A549 [5],10%
same,IC50,[6],14.8 µM
same,IC50,"DU-145 [7]; Homo sapiens, DU-145, 48 h",33.7 µM
same,IC50,Vero,> 500 µM
same,inhibition,CCRF-CEM [8],Active
same,IC50,"CCRF-CEM [9]; Homo sapiens, CCRF-CEM, 48 h",26.4 µM
same,Activity,A549 [10],90.9%
same,Activity,DU-145 [11],3480 pg/mL
same,Ratio IC50,[12],0.44
same,Activity,A549 [13],61.6%
same,inhibition,CCRF-CEM [14],Active
same,Activity,A549 [15],33.9%
same,inhibition,DU-145 [16],Active
CC(=O)O/C(=C1\CO[C@]2(C)CCC(=O)C[C@H]12)c1ccccc1 (racemic),Activity,DU-145 [17],4900 pg/mL
same,IC50,[6],> 500 µM
same,IC50,"DU-145 [7]; Homo sapiens, DU-145, 48 h",> 500 µM
same,IC50,Vero,> 500 µM
same,IC50,"CCRF-CEM [9]; Homo sapiens, CCRF-CEM, 48 h",> 500 µM
same,Activity,A549 [10],109%
same,Activity,A549 [13],94.4%
same,Activity,A549 [15],76.1%
CC(=O)O/C(C)=C1\CO[C@]2(C)C=C(Br)C(=O)C[C@H]12 (racemic),inhibition,A549 [10],inactive
same,inhibition,A549 [13],inactive
same,inhibition,A549 [15],inactive
CC(=O)O/C(C)=C1\CO[C@]2(C)C=C(Br)[C@H](O)C[C@H]12 (racemic),inhibition,A549 [10],inactive
same,inhibition,A549 [13],inactive
same,inhibition,A549 [15],inactive
CC(=O)O/C(C)=C1\CO[C@]2(C)C=C(C)C(=O)C[C@H]12 (racemic),inhibition,A549 [10],inactive
same,inhibition,A549 [13],inactive
same,inhibition,A549 [15],inactive
CC(=O)O/C(C)=C1\CO[C@]2(C)C=CC(=O)C[C@]12C (racemic),inhibition,A549 [10],inactive
same,inhibition,A549 [13],inactive
same,inhibition,A549 [15],inactive
CC(=O)[C@H]1CO[C@]2(C)C=C(c3ccccc3)[C@H](O)C[C@H]12 (racemic),inhibition,A549 [10],inactive
same,inhibition,A549 [13],inactive
same,inhibition,A549 [15],inactive
CC(=O)O/C(C)=C1\CO[C@]2(c3ccccc3)C=CC(=O)C[C@H]12 (racemic; form 1) [listing 1 of 2 here],Ratio IC50,DU-145 [3],15
same,Activity,A549 [5],5%
same,IC50,[6],98.8 µM
same,IC50,"DU-145 [7]; Homo sapiens, DU-145, 48 h",35.9 µM
same,IC50,Vero,> 500 µM
same,IC50,CCRF-CEM [9]; ccrf-cem,26.4 µM
same,Ratio IC50,[12],2.75
CC(=O)O/C(C)=C1\CO[C@]2(c3ccccc3)C=CC(=O)C[C@H]12 (racemic; form 1) [listing 2 of 2 here],inhibition,DU-145 [2],Active
same,inhibition,DU-145 [4],Active
same,inhibition,CCRF-CEM [8],Active
same,Activity,A549 [10],93.7%
same,Activity,DU-145 [11],2970 pg/mL
same,Activity,A549 [13],36.2%
same,inhibition,CCRF-CEM [14],Active
same,Activity,A549 [15],17.3%
same,inhibition,DU-145 [16],Active
CC(=O)O/C(C)=C1\CO[C@]2(c3ccccc3)C=CC(=O)C[C@H]12 (racemic; form 2) [listing 1 of 2 here],IC50,DU-145 [7]; du-145,46 µM
same,IC50,"CCRF-CEM [9]; Homo sapiens, CCRF-CEM, 48 h",19 µM
CC(=O)O/C(C)=C1\CO[C@]2(c3ccccc3)C=CC(=O)C[C@H]12 (racemic; form 2) [listing 2 of 2 here],Activity,A549 [13],18%
O=C1C[C@@H]2/C(=C(O)\C=C\c3ccccc3)C(=O)C=C[C@@H]2O1 [CRYPTOCARYONE],IC50,"DU-145 [7]; Homo sapiens, DU-145, 48 h",2.3 µM
